Test results taken from ChEMBL document CHEMBL5724801, “EUbOPEN Chemogenomics Library - Multiplex” (2024).
Values joined by “and” are separate entries in the source; they are usually repeats but may differ in a detail not shown here. Equal values may be shown once.

Test system: HEK-293T
Test: Multiplex assay against HEK293T
Assay type: toxicity, cell-based
Details: human
Procedure, shortened: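 Live cells carried four stains from seeding: Hoechst33342, BioTracker Green Microtubule Cytoskeleton Dye, MitoTracker Red and Annexin V Alexa Fluor 680. They were imaged on a CQ1 microscope at 37°C and 5% CO2 after compound addition. Using CellPathfinder machine-learning gating, cells were split into Hoechst high-intensity objects or normal cells, normal cells into healthy, pyknosed or fragmented nuclei, and pyknosed cells into mitotic or apoptotic; tubulin, mitochondrial-mass and membrane-permeability phenotypes are per cents of healthy-nucleus cells.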

[1] = 12 h, 1 µM, compound concentration 1 uM
[2] = 12 h, 10 µM, compound concentration 10 uM
[3] = 24 h, 1 µM, compound concentration 1 uM
[4] = 24 h, 10 µM, compound concentration 10 uM
[5] = 48 h, 1 µM, compound concentration 1 uM
[6] = 48 h, 10 µM, compound concentration 10 uM

## Cl.N=C(N)NC(=O)Cc1c(Cl)cccc1Cl [GUANFACINE HYDROCHLORIDE]
[1]
  Population Apoptotic (%): 29% and 47%
  Population Fragmented Nuclei (%): 3% and 5%
  Population Healthy Nuclei (%): 84% and 76%
  Population Hoechst High Intensity Objects (%): 7% and 12%
  Population Membrane Permeable-Phenotype (%): 0%
  Population Mitochondria Different-Phenotype (%): 46% and 67%
  Population Mitotic Cells (%): 70% and 52%
  Population Normal (%): 92% and 87%
  Population Pyknosed Nuclei (%): 11% and 17%
  Population Tubulin-Different-Phenotype (%): 31%
  Total Cell Count: 384 and 289
[2]
  Population Apoptotic (%): 52% and 34%
  Population Fragmented Nuclei (%): 12% and 8%
  Population Healthy Nuclei (%): 67% and 77%
  Population Hoechst High Intensity Objects (%): 7% and 10%
  Population Membrane Permeable-Phenotype (%): 0%
  Population Mitochondria Different-Phenotype (%): 61% and 69%
  Population Mitotic Cells (%): 47% and 65%
  Population Normal (%): 92% and 89%
  Population Pyknosed Nuclei (%): 20% and 14%
  Population Tubulin-Different-Phenotype (%): 43% and 38%
  Total Cell Count: 296 and 365
[3]
  Population Apoptotic (%): 36% and 50%
  Population Fragmented Nuclei (%): 8% and 4%
  Population Healthy Nuclei (%): 80% and 83%
  Population Hoechst High Intensity Objects (%): 4% and 10%
  Population Membrane Permeable-Phenotype (%): 0%
  Population Mitochondria Different-Phenotype (%): 27% and 42%
  Population Mitotic Cells (%): 63% and 50%
  Population Normal (%): 95% and 89%
  Population Pyknosed Nuclei (%): 11%
  Population Tubulin-Different-Phenotype (%): 21% and 19%
  Total Cell Count: 493 and 344
[4]
  Population Apoptotic (%): 46% and 36%
  Population Fragmented Nuclei (%): 11% and 6%
  Population Healthy Nuclei (%): 75% and 83%
  Population Hoechst High Intensity Objects (%): 7% and 9%
  Population Membrane Permeable-Phenotype (%): 0%
  Population Mitochondria Different-Phenotype (%): 48% and 50%
  Population Mitotic Cells (%): 53% and 63%
  Population Normal (%): 92% and 90%
  Population Pyknosed Nuclei (%): 12% and 10%
  Population Tubulin-Different-Phenotype (%): 39% and 27%
  Total Cell Count: 343 and 454
[5]
  Population Apoptotic (%): 15% and 34%
  Population Fragmented Nuclei (%): 15% and 10%
  Population Healthy Nuclei (%): 78% and 79%
  Population Hoechst High Intensity Objects (%): 2% and 7%
  Population Membrane Permeable-Phenotype (%): 1% and 0%
  Population Mitochondria Different-Phenotype (%): 22% and 32%
  Population Mitotic Cells (%): 84% and 65%
  Population Normal (%): 97% and 92%
  Population Pyknosed Nuclei (%): 6% and 9%
  Population Tubulin-Different-Phenotype (%): 21% and 14%
  Total Cell Count: 680 and 560
[6]
  Population Apoptotic (%): 47% and 50%
  Population Fragmented Nuclei (%): 17% and 12%
  Population Healthy Nuclei (%): 73% and 80%
  Population Hoechst High Intensity Objects (%): 6% and 10%
  Population Membrane Permeable-Phenotype (%): 0%
  Population Mitochondria Different-Phenotype (%): 31% and 33%
  Population Mitotic Cells (%): 52% and 50%
  Population Normal (%): 93% and 89%
  Population Pyknosed Nuclei (%): 9% and 6%
  Population Tubulin-Different-Phenotype (%): 14% and 20%
  Total Cell Count: 421 and 612

## CCCCC[C@H](O)/C=C/[C@H]1[C@H](O)CC(=O)[C@@H]1CCCCCCC(=O)O [ALPROSTADIL]
[1]
  Population Apoptotic (%): 35% and 50%
  Population Fragmented Nuclei (%): 7% and 6%
  Population Healthy Nuclei (%): 79% and 80%
  Population Hoechst High Intensity Objects (%): 7% and 6%
  Population Membrane Permeable-Phenotype (%): 0%
  Population Mitochondria Different-Phenotype (%): 42% and 55%
  Population Mitotic Cells (%): 64% and 49%
  Population Normal (%): 92% and 93%
  Population Pyknosed Nuclei (%): 13%
  Population Tubulin-Different-Phenotype (%): 28% and 18%
  Total Cell Count: 471 and 392
[2]
  Population Apoptotic (%): 33%
  Population Fragmented Nuclei (%): 7%
  Population Healthy Nuclei (%): 78% and 75%
  Population Hoechst High Intensity Objects (%): 6% and 9%
  Population Membrane Permeable-Phenotype (%): 1% and 0%
  Population Mitochondria Different-Phenotype (%): 48% and 64%
  Population Mitotic Cells (%): 66%
  Population Normal (%): 93% and 90%
  Population Pyknosed Nuclei (%): 14% and 17%
  Population Tubulin-Different-Phenotype (%): 33% and 30%
  Total Cell Count: 318 and 309
[3]
  Population Apoptotic (%): 35% and 34%
  Population Fragmented Nuclei (%): 9% and 6%
  Population Healthy Nuclei (%): 79% and 85%
  Population Hoechst High Intensity Objects (%): 3% and 4%
  Population Membrane Permeable-Phenotype (%): 1% and 0%
  Population Mitochondria Different-Phenotype (%): 22% and 35%
  Population Mitotic Cells (%): 64% and 65%
  Population Normal (%): 96% and 95%
  Population Pyknosed Nuclei (%): 10% and 8%
  Population Tubulin-Different-Phenotype (%): 15% and 14%
  Total Cell Count: 605 and 526
[4]
  Population Apoptotic (%): 32% and 36%
  Population Fragmented Nuclei (%): 11% and 7%
  Population Healthy Nuclei (%): 76% and 79%
  Population Hoechst High Intensity Objects (%): 2% and 8%
  Population Membrane Permeable-Phenotype (%): 0%
  Population Mitochondria Different-Phenotype (%): 26% and 50%
  Population Mitotic Cells (%): 67% and 63%
  Population Normal (%): 97% and 91%
  Population Pyknosed Nuclei (%): 12%
  Population Tubulin-Different-Phenotype (%): 23% and 22%
  Total Cell Count: 439 and 345
[5]
  Population Apoptotic (%): 32% and 13%
  Population Fragmented Nuclei (%): 13% and 16%
  Population Healthy Nuclei (%): 79% and 77%
  Population Hoechst High Intensity Objects (%): 2% and 3%
  Population Membrane Permeable-Phenotype (%): 2% and 0%
  Population Mitochondria Different-Phenotype (%): 12% and 21%
  Population Mitotic Cells (%): 67% and 86%
  Population Normal (%): 97% and 96%
  Population Pyknosed Nuclei (%): 7% and 6%
  Population Tubulin-Different-Phenotype (%): 11% and 12%
  Total Cell Count: 1005 and 714
[6]
  Population Apoptotic (%): 25% and 20%
  Population Fragmented Nuclei (%): 15% and 14%
  Population Healthy Nuclei (%): 76% and 79%
  Population Hoechst High Intensity Objects (%): 2%
  Population Membrane Permeable-Phenotype (%): 1% and 0%
  Population Mitochondria Different-Phenotype (%): 17% and 30%
  Population Mitotic Cells (%): 75% and 80%
  Population Normal (%): 97%
  Population Pyknosed Nuclei (%): 7% and 6%
  Population Tubulin-Different-Phenotype (%): 15% and 14%
  Total Cell Count: 685 and 537

## CCCCC1=NC2(CCCC2)C(=O)N1Cc1ccc(-c2ccccc2-c2nnn[nH]2)cc1 [IRBESARTAN]
[1]
  Population Apoptotic (%): 24% and 28%
  Population Fragmented Nuclei (%): 9% and 8%
  Population Healthy Nuclei (%): 79% and 78%
  Population Hoechst High Intensity Objects (%): 9% and 4%
  Population Membrane Permeable-Phenotype (%): 0%
  Population Mitochondria Different-Phenotype (%): 34% and 63%
  Population Mitotic Cells (%): 75% and 71%
  Population Normal (%): 91% and 95%
  Population Pyknosed Nuclei (%): 10% and 12%
  Population Tubulin-Different-Phenotype (%): 17% and 20%
  Total Cell Count: 500 and 353
[2]
  Population Apoptotic (%): 50% and 56%
  Population Fragmented Nuclei (%): 7% and 6%
  Population Healthy Nuclei (%): 70% and 78%
  Population Hoechst High Intensity Objects (%): 5% and 13%
  Population Membrane Permeable-Phenotype (%): 2% and 0%
  Population Mitochondria Different-Phenotype (%): 46% and 66%
  Population Mitotic Cells (%): 50% and 43%
  Population Normal (%): 94% and 86%
  Population Pyknosed Nuclei (%): 22% and 15%
  Population Tubulin-Different-Phenotype (%): 50% and 33%
  Total Cell Count: 219 and 351
[3]
  Population Apoptotic (%): 31% and 34%
  Population Fragmented Nuclei (%): 9%
  Population Healthy Nuclei (%): 79% and 80%
  Population Hoechst High Intensity Objects (%): 4% and 7%
  Population Membrane Permeable-Phenotype (%): 0%
  Population Mitochondria Different-Phenotype (%): 24% and 45%
  Population Mitotic Cells (%): 68% and 65%
  Population Normal (%): 95% and 92%
  Population Pyknosed Nuclei (%): 10% and 9%
  Population Tubulin-Different-Phenotype (%): 15% and 14%
  Total Cell Count: 625 and 456
[4]
  Population Apoptotic (%): 27% and 41%
  Population Fragmented Nuclei (%): 6% and 11%
  Population Healthy Nuclei (%): 77%
  Population Hoechst High Intensity Objects (%): 3% and 10%
  Population Membrane Permeable-Phenotype (%): 1% and 0%
  Population Mitochondria Different-Phenotype (%): 37% and 49%
  Population Mitotic Cells (%): 72% and 58%
  Population Normal (%): 96% and 89%
  Population Pyknosed Nuclei (%): 15% and 11%
  Population Tubulin-Different-Phenotype (%): 32% and 22%
  Total Cell Count: 287 and 434
[5]
  Population Apoptotic (%): 29% and 23%
  Population Fragmented Nuclei (%): 11% and 9%
  Population Healthy Nuclei (%): 81% and 84%
  Population Hoechst High Intensity Objects (%): 3% and 2%
  Population Membrane Permeable-Phenotype (%): 0% and 1%
  Population Mitochondria Different-Phenotype (%): 21% and 19%
  Population Mitotic Cells (%): 70% and 76%
  Population Normal (%): 96% and 97%
  Population Pyknosed Nuclei (%): 7% and 6%
  Population Tubulin-Different-Phenotype (%): 15% and 8%
  Total Cell Count: 958 and 705
[6]
  Population Apoptotic (%): 25% and 46%
  Population Fragmented Nuclei (%): 15% and 12%
  Population Healthy Nuclei (%): 75% and 80%
  Population Hoechst High Intensity Objects (%): 1% and 3%
  Population Membrane Permeable-Phenotype (%): 0%
  Population Mitochondria Different-Phenotype (%): 21% and 26%
  Population Mitotic Cells (%): 75% and 53%
  Population Normal (%): 98% and 96%
  Population Pyknosed Nuclei (%): 9% and 6%
  Population Tubulin-Different-Phenotype (%): 15%
  Total Cell Count: 473 and 684
